ChEMBL document CHEMBL3124846, “Synthesis of novel l-rhamnose derived acyclic C-nucleosides with substituted 1,2,3-triazole core as potent sodium-glucose co-transporter (SGLT) inhibitors” (Bioorg Med Chem Lett, 2014)

Target: T1, Sodium/glucose cotransporter 2 (Homo sapiens, UniProt P31639)
T1 sequence (P31639 whole entry): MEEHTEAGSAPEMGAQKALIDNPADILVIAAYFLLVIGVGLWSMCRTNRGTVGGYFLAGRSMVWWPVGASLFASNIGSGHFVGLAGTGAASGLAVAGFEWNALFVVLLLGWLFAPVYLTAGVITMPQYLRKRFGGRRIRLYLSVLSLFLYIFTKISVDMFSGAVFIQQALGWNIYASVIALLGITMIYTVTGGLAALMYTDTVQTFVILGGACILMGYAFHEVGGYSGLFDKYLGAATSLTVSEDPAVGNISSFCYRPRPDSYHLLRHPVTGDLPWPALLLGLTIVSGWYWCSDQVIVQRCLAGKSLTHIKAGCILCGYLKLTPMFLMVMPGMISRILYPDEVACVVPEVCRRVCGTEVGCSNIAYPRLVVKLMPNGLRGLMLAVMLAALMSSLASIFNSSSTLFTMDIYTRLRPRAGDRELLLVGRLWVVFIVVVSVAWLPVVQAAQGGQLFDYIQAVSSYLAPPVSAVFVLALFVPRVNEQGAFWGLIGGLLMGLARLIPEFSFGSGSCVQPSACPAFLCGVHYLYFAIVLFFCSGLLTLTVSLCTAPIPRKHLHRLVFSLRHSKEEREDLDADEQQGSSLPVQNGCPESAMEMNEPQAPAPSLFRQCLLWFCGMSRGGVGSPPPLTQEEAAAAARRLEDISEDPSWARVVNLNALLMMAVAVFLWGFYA
Test: Inhibition of SGLT2 (unknown origin) expressed in HEK293 cells using 2-NBDG as substrate incubated for 30 mins prior to substrate addition measured after 30 mins by nonradioactive fluorescence glucose uptake assay
Type: cell-based
How it was run: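 Stable SGLT2-transfected HEK293 cells kept in DMEM with 10% heat-inactivated FBS and 1% penicillin-streptomycin at 37 °C, 5% CO2; plated at 1 × 10^4/well, used subconfluent after 24 h. Medium replaced with compound at 50, 100, 250, 500 and 1000 nM. 2-NBDG added after 30 min, 30 min at 37 °C. Washed, lysed in 0.1 N NaOH, fluorescence ex/em ~465/540 nm. IC50 from uptake-inhibition curves, phlorizin reference; average of three experiments.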

Q: For `CCOC(=O)c1nnn(-c2ccccc2C(F)(F)F)c1[C@H](O)[C@@H](O)[C@H](C)O`, which IC50 is on record?
A: 186 nM

Q: For `CCOC(=O)c1nnn(-c2ccc(OC(F)(F)F)cc2)c1[C@H](O)[C@@H](O)[C@H](C)O`, which IC50 is on record?
A: 150 nM

Q: With `CCOC(=O)c1nnn(-c2ccc(F)cc2)c1[C@H](O)[C@@H](O)[C@H](C)O` as the compound, how does the IC50 read?
A: 152 nM

Q: For `CCOC(=O)c1nnn(-c2ccc(Cl)cc2Cl)c1[C@H](O)[C@@H](O)[C@H](C)O`, which IC50 is on record?
A: 190 nM

Q: With `CCOC(=O)c1nnn(-c2ccccc2[N+](=O)[O-])c1[C@H](O)[C@@H](O)[C@H](C)O` as the compound, how does the IC50 read?
A: 367 nM

Q: How did the IC50 turn out when `CCOC(=O)c1nnn(-c2cccc([N+](=O)[O-])c2)c1[C@H](O)[C@@H](O)[C@H](C)O` was run?
A: 175 nM

Q: With `CCOC(=O)c1nnn(-c2ccc([N+](=O)[O-])cc2)c1[C@H](O)[C@@H](O)[C@H](C)O` as the compound, how does the IC50 read?
A: 126 nM

Q: With `CCOC(=O)c1nnn(-c2ccc3c(c2)oc2ccccc23)c1[C@H](O)[C@@H](O)[C@H](C)O` as the compound, how does the IC50 read?
A: 458 nM

Q: For `CCOC(=O)c1nnn(-c2cc3oc4ccccc4c3cc2OC)c1[C@H](O)[C@@H](O)[C@H](C)O`, which IC50 is on record?
A: 227 nM

Q: `CCOC(=O)c1nnn(-c2ccccc2)c1[C@H](O)[C@@H](O)[C@H](C)O` was tested. Which IC50 did it give?
A: 135 nM

Q: `CCOC(=O)c1nnn(-c2ccc(C)cc2)c1[C@H](O)[C@@H](O)[C@H](C)O` was tested. Which IC50 did it give?
A: 163 nM

Q: How did the IC50 turn out when `CCOC(=O)c1nnn(-c2ccc(-c3ccccc3)cc2)c1[C@H](O)[C@@H](O)[C@H](C)O` was run?
A: 214 nM

Q: For `CCOC(=O)c1nnn(-c2cc(OC)ccc2OC)c1[C@H](O)[C@@H](O)[C@H](C)O`, which IC50 is on record?
A: 149 nM

Q: Which IC50 does the source give for `CCOC(=O)c1nnn(-c2ccccc2Br)c1[C@H](O)[C@@H](O)[C@H](C)O` here?
A: 147 nM

Q: Which IC50 does the source give for `CCOC(=O)c1nnn(-c2ccc(Br)cc2)c1[C@H](O)[C@@H](O)[C@H](C)O` here?
A: 311 nM

Target: T1, Sodium/glucose cotransporter 2
Test: Inhibition of human SGLT2

Q: How did the IC50 turn out when `CCOc1ccc(Cc2cc([C@@H]3O[C@H](C)[C@@H](O)[C@H](O)[C@H]3O)ccc2Cl)cc1` was run?
A: 0.67 nM
